Assay results taken from ChEMBL document CHEMBL2046280, “Discovery of the novel potent and selective FLT3 inhibitor 1-{5-[7-(3- morpholinopropoxy)quinazolin-4-ylthio]-[1,3,4]thiadiazol-2-yl}-3-p-tolylurea and its anti-acute myeloid leukemia (AML) activities in vitro and in vivo” (J Med Chem, 2012).
The source made the active and inactive calls. No cut-off for these calls is given here.

Experiments:
MV4-11 [1] = test: Cytotoxicity against FLT3-dependent human MV4-11 cells after 72 hrs by MTT assay; type: functional, cell-based; conditions: MV4-11, 72 h
Method in brief: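 Leukemia cells at 1−4 × 10⁴ per well were exposed to increasing inhibitor concentrations for 72 h at 37 °C. MTT was then added for 2−4 h, and cells were lysed with 20% acidified SDS. OD read at 570 nm. Viability relative to 0.1% DMSO controls; triplicate. MV4-11 grown in IMDM, others in RPMI 1640 or DMEM with 10% FBS.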

PC-9 = test: Cytotoxicity against human PC9 cells after 72 hrs by MTT assay; conditions: PC-9, 72 h
K562 = test: Cytotoxicity against human K562 cells after 72 hrs by MTT assay; conditions: K562, 72 h
MV4-11 [2] = test: Antitumor activity against human MV4-11 cells xenografted in NOD-SCID mouse assessed as tumor growth inhibition at 100 mg/kg, ip once daily for 21 days measured every 3 days relative to control; type: functional; conditions: MV4-11, ip, route intraperitoneal, read-out: GI
Method in brief: (§1)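 Female NOD-SCID mice, 6−7 weeks old, received 100 μL of MV4-11 cells (1 × 10⁸/mL in serum-free medium) s.c. in the hind flank. At 300−500 mm³ tumours, mice were randomized (6 per group). Drug was dissolved in 25% (v/v) PEG400 plus 5% DMSO and given ip once daily at 5 mL/kg. Calipers every 3 days; volume = a × b²/2.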

Jurkat = test: Cytotoxicity against human Jurkat cells after 72 hrs by MTT assay
PC-3 = test: Cytotoxicity against human PC3 cells after 72 hrs by MTT assay; conditions: PC-3, 72 h
MV4-11 [3] = test: Downregulation of Erk1/2 protein expression in human MV4-11 cells at 10 to 300 nM after 5 hrs by Western blot analysis; type: functional, cell-based
[4] = target: Tyrosine-protein kinase Lck (Homo sapiens, UniProt P06239); test: Inhibition of human Lck
Sequence of Tyrosine-protein kinase Lck (P06239 whole entry): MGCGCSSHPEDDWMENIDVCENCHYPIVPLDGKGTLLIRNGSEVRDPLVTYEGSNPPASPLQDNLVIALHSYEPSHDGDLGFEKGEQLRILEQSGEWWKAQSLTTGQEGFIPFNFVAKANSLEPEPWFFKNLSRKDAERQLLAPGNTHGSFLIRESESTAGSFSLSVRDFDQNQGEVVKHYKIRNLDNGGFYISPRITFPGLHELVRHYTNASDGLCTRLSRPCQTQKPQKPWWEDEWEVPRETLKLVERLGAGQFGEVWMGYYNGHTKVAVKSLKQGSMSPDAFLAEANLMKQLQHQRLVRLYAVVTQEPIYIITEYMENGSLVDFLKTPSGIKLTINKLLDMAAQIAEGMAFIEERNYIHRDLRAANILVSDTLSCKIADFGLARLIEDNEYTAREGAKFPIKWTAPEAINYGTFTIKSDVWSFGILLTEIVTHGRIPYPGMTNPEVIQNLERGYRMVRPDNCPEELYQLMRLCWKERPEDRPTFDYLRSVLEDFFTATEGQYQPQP

[5] = target: Tyrosine-protein kinase JAK3 (Homo sapiens, UniProt P52333); test: Inhibition of human JAK3
Sequence of Tyrosine-protein kinase JAK3 (P52333 whole entry): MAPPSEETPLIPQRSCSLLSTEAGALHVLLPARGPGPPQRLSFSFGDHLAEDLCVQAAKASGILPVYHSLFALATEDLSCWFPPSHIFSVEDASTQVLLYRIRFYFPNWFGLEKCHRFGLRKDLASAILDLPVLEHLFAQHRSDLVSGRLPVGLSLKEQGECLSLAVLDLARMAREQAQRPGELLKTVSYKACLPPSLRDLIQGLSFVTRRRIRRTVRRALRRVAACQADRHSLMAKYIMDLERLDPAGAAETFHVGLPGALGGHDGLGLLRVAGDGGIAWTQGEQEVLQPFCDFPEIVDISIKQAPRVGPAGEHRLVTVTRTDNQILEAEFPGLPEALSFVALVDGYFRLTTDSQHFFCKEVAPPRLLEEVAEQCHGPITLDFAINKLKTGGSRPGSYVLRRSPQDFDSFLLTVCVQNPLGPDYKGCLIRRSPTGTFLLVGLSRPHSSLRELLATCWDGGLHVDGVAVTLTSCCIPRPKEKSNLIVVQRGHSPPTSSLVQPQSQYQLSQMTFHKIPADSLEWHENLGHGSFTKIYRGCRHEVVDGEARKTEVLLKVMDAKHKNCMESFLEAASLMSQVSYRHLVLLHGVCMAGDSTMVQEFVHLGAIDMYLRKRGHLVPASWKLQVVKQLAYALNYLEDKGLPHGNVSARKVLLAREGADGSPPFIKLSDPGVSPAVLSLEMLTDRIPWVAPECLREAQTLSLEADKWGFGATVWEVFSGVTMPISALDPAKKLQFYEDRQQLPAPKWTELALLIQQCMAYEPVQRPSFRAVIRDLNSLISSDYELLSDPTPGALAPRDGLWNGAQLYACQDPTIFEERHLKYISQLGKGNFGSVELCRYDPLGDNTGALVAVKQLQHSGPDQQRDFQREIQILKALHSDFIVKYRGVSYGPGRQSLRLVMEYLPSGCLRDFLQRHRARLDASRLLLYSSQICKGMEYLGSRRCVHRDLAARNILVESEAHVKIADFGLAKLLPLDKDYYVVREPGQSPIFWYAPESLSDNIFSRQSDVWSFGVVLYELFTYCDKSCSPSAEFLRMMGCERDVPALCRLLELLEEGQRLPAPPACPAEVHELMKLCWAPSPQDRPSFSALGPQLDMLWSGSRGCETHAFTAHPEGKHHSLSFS

[6] = target: Vascular endothelial growth factor receptor 2 (Homo sapiens, UniProt P35968); test: Inhibition of human KDR
Sequence of Vascular endothelial growth factor receptor 2 (P35968 whole entry): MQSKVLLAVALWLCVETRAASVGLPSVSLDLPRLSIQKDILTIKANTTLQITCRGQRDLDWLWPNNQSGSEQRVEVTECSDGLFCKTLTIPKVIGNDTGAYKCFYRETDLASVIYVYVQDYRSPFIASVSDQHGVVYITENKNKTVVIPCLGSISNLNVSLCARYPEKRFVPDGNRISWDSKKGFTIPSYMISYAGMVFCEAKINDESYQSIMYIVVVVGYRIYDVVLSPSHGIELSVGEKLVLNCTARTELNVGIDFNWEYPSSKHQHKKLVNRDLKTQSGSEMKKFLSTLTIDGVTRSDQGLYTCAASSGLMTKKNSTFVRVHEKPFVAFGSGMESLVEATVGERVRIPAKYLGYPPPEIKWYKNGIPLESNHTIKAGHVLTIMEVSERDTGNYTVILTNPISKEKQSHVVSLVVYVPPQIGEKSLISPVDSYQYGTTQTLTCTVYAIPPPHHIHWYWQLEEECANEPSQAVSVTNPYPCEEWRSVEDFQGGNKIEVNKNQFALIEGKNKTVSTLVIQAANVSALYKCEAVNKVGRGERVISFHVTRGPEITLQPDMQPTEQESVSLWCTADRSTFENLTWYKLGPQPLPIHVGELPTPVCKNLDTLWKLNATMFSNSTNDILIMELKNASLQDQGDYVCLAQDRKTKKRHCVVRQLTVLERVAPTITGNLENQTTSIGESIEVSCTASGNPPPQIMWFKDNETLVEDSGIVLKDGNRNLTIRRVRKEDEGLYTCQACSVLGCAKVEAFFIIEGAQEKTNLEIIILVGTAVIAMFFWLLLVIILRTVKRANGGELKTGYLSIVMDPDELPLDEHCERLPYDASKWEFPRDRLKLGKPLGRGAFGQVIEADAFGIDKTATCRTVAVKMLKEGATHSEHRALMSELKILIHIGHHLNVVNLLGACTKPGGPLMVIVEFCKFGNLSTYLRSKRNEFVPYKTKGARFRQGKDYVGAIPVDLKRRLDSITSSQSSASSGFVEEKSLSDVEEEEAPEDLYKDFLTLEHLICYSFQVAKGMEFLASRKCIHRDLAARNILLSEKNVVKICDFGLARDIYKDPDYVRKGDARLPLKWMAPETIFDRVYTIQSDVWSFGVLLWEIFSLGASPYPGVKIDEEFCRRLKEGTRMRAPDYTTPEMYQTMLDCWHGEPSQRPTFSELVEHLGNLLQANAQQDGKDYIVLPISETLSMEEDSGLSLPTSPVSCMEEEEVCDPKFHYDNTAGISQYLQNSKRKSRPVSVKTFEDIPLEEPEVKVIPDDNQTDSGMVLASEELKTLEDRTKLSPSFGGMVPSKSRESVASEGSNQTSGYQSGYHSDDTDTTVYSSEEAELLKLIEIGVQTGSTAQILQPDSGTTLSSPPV

MV4-11 [7] = test: Antitumor activity against human MV4-11 cells xenografted in NOD-SCID mouse assessed as tumor growth inhibition at 40 mg/kg, ip once daily for 21 days measured every 3 days; type: functional; conditions: MV4-11, ip, route intraperitoneal, read-out: GI; method in brief: as §1
[8] = Cytotoxicity against human H820 cells after 72 hrs by MTT assay; conditions: NCI-H820, 72 h
Mus musculus = test: Toxicity in NOD-SCID mouse bearing human MV4-11 cells assessed as signs of toxicity at 20 to 100 mg/kg, ip administered qd for 21 days; type: organism-based; design: dose 20-100 mg/kg, route intraperitoneal; conditions: in vivo, 504 h
Method in brief: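 Female NOD-SCID mice (6−7 weeks old) received s.c. hind-flank injections of MV4-11 cells (100 μL of a 1 × 10⁸/mL suspension in serum-free medium). At 300−500 mm³, the mice were randomized into 4 groups of 6. They were dosed ip once daily for 21 days with 20, 40 or 100 mg/kg/d or vehicle (25% PEG400 plus 5% DMSO, 5 mL/kg). Body weight and signs of toxicity were followed throughout.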

MV4-11 [9] = test: Antitumor activity against human MV4-11 cells xenografted in NOD-SCID mouse assessed as tumor regression at 20 mg/kg, ip administered qd for 21 days measured after 2 to 3 days of last dose by hematoxylin staining; type: functional, organism-based; design: dose 20 mg/kg
Method in brief: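 NOD-SCID mice bearing MV4-11 tumours received 20 mg/kg/d ip and were sacrificed at set times after dosing. Tumours were formalin-fixed and paraffin-embedded, and 4−8 μm sections were cut. Proliferation by Ki67 immunostaining, apoptosis by TUNEL staining, tissue by hematoxylin staining; light-microscope imaging.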

[10] = target: Vascular endothelial growth factor receptor 3 (Homo sapiens, UniProt P35916); test: Inhibition of human FLT4
MV4-11 [11] = test: Antitumor activity against human MV4-11 cells xenografted in NOD-SCID mouse assessed as tumor growth regression at 100 mg/kg, ip once daily for 21 days measured every 3 days; type: functional, organism-based; design: dose 100 mg/kg; method in brief: as §1
[12] = target: Serine/threonine-protein kinase pim-1 (Homo sapiens, UniProt P11309); test: Inhibition of human Pim1
Sequence of Serine/threonine-protein kinase pim-1 (P11309 whole entry): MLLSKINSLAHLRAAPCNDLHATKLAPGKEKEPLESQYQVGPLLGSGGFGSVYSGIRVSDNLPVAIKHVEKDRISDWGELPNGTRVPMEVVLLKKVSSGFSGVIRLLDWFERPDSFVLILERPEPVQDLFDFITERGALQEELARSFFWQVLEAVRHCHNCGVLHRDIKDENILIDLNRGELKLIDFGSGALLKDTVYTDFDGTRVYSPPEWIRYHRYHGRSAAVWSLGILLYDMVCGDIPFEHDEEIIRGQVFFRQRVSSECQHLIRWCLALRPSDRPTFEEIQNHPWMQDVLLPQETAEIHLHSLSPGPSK

[13] = target: T1, Receptor-type tyrosine-protein kinase FLT3 (Homo sapiens, UniProt P36888); test: Inhibition of human FLT3
T1 sequence (P36888 whole entry): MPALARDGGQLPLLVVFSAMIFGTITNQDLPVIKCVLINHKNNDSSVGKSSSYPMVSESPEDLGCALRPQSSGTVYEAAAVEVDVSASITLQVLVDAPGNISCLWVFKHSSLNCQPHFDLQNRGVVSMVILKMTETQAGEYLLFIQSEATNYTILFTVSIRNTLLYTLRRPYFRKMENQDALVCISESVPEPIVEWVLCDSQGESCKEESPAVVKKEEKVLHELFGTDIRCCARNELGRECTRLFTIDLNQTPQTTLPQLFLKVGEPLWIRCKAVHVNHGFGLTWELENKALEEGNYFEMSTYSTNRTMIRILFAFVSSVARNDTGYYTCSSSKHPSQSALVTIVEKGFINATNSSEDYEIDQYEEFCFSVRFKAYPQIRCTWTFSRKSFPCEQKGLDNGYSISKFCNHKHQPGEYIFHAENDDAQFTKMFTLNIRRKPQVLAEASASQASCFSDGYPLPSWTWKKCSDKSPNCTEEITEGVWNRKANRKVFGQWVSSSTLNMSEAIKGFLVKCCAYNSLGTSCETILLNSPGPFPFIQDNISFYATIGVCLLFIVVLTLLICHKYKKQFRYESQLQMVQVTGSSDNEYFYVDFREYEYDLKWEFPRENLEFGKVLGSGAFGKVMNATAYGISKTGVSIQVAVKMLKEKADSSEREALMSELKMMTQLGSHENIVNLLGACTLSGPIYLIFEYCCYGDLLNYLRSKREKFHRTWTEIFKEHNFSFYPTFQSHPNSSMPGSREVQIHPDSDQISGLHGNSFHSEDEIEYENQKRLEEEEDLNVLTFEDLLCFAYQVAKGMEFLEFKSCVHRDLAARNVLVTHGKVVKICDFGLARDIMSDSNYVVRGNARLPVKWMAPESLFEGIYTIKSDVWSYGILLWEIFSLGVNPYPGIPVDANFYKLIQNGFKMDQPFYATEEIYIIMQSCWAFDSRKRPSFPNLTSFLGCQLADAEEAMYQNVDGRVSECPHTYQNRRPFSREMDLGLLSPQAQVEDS
Method in brief: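 Human FLT3 kinase assayed across a dose−response series at 200 μM ATP.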

A-431 = test: Cytotoxicity against human A431 cells after 72 hrs by MTT assay; conditions: A-431, 72 h
[14] = target: Insulin-like growth factor 1 receptor (Homo sapiens, UniProt P08069); test: Inhibition of human IGF-1R
Sequence of Insulin-like growth factor 1 receptor (P08069 31-736 limits assumed): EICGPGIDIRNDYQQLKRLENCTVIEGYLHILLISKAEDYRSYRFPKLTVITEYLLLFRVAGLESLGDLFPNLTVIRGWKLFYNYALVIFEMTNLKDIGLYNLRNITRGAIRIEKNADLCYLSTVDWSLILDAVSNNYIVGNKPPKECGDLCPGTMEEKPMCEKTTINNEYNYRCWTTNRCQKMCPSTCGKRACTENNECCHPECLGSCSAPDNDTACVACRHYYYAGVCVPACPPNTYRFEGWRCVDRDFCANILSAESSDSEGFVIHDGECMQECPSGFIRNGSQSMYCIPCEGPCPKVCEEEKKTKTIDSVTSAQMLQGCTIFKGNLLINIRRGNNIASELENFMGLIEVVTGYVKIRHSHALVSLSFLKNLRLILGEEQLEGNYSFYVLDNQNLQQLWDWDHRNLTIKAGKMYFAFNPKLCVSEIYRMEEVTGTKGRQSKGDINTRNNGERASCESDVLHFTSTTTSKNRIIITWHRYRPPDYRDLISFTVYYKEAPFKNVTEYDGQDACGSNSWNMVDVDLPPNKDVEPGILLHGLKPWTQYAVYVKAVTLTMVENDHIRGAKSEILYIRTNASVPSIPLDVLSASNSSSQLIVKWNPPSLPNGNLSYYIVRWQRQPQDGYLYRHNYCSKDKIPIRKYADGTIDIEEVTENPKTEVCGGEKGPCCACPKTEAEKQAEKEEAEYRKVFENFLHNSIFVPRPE
Sequence of Insulin-like growth factor 1 receptor (P08069 741-1367 limits assumed): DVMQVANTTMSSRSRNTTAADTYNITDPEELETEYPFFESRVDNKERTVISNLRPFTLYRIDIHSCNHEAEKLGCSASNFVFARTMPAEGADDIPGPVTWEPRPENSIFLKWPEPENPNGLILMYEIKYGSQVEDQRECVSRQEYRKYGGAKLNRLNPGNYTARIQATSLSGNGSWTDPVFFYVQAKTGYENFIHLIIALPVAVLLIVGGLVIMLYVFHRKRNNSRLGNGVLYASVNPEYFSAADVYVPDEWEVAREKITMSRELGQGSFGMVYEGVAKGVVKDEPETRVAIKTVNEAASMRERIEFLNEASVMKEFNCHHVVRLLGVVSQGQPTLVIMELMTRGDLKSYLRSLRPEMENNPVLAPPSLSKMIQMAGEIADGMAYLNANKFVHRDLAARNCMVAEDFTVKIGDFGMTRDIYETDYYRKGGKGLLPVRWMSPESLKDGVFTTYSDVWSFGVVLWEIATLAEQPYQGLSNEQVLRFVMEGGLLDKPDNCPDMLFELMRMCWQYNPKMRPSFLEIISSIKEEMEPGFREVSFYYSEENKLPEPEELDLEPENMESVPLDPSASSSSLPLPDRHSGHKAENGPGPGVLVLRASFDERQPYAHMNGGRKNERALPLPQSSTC

Structure (SMILES): Cc1ccc(NC(=O)Nc2nnc(Sc3ncnc4cc(OCCCN5CCOCC5)ccc34)s2)cc1
- IC50 (MV4-11 [1]): 0.006 µM
- IC50 (PC-9): 3.72 µM
- IC50 (K562): 12.7 µM
- inhibition in vivo at 100 mg/kg (MV4-11 [2]): 115%
- IC50 (Jurkat): 3.05 µM
- IC50 (PC-3): 15.7 µM
- Activity (MV4-11 [3]): inactive
- IC50 [4]: > 10 µM
- IC50 [5]: > 10 µM
- IC50 [6]: > 10 µM
- inhibition in vivo at 40 mg/kg (MV4-11 [7]): 84%
- IC50 [8]: > 20 µM
- Activity (Mus musculus): Non-toxic
- Activity (MV4-11 [9]): Active
- IC50 [10]: 3.7 µM
- Activity (MV4-11 [11]): Active
- IC50 [12]: > 10 µM
- IC50 [13]: 0.01 µM
- IC50 (A-431): 8.91 µM
- IC50 [14]: > 10 µM
